Screens: PubChem, The Scripps Research Institute Molecular Screening Center
PLC-beta3 inh = human PLC-beta3 inhibitors, primary screen, biochemical, fluorescence | Purified PLC-beta3, fluorogenic substrate | 1-phosphatidylinositol 4,5-bisphosphate phosphodiesterase beta-3 (Homo sapiens), Q01970 | 0.18% of 370,000 active | inhibition, % at 12.2 µM | AID 720704, 2013; in the data active = inhibition above about 11%;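 note: 0% = median of compound wells on plate and 100% = full blocker control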
ADAM10 inh = human ADAM10 inhibitors, primary screen, biochemical, QFRET, HTS | Disintegrin and metalloproteinase domain-containing protein 10 (Homo sapiens), O14672 | recombinant ADAM10, EDANS/DABCYL FRET peptide cleavage, 3 h | 0.62% of 370,000 active | AID 720582, 2013 | inhibition, % at 7 µM;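 active = inhibition above a per-campaign cutoff equal to the mean of compounds falling between control-based bounds plus 3 SD, cut at about 20% in these data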;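 note: 0% = DMSO wells while the 100% control is not disclosed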
DDE Tn6 FP inh = inhibitors of Tn6 peptide binding to fibrin DD(E), primary screen, biochemical, fluorescence polarization, human fibrin, Tn6 probe | 0.21% of 370,000 active | Fibrin DD(E) TRITC-Tn6 fluorescence polarization displacement | Fibrinogen beta chain (Homo sapiens), P02675 | AID 720509, 2013 | inhibition, % at 8.3 µM;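 active = inhibition above a per-campaign cutoff: mean of compounds within control limits plus 3 SD, cut at about 15% in these data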;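 note: 0% = median of all compound wells on the plate and 100% = blocking peptide control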
Target sequence (P02675 whole entry, looked up): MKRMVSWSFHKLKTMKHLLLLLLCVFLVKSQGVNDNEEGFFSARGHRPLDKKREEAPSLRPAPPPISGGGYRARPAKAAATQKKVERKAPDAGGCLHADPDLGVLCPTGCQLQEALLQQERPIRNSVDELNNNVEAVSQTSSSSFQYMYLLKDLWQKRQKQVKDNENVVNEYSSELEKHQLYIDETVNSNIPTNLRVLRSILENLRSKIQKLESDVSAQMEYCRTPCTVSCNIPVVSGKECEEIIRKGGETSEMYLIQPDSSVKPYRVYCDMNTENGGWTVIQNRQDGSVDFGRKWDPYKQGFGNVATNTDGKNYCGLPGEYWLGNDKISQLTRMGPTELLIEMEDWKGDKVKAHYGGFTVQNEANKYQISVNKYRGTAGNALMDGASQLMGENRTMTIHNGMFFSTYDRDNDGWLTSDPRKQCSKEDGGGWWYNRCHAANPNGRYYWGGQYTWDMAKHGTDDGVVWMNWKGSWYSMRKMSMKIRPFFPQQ
ADAM17 inh = ADAM17 inhibitors, primary screen, biochemical, QFRET | Disintegrin and metalloproteinase domain-containing protein 17 (Homo sapiens), P78536 | recombinant ADAM17, EDANS/DABCYL FRET peptide cleavage | inhibition, % at 6.95 µM | 0.83% of 370,000 active | AID 720648, 2013;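 active = inhibition above the mean of compounds lying between control limits plus 3 SD, set per campaign, cut at about 8.5% in these data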;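 note: 0% = DMSO-only wells as the low control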
Tn7 DDE FP = inhibitors of Tn7 peptide binding to fibrin DD(E), primary screen, biochemical, fluorescence polarization, human fibrin, Tn7 probe. 0.13% of 370,000 active. FP displacement of FITC-Tn7 peptide from fibrin DD(E); 0% = median of compound wells per plate. Fibrinogen beta chain (Homo sapiens), P02675. inhibition, % at 8.3 µM;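 active = inhibition above the mean of compounds falling within the control limits plus 3 SD of them, cut at about 14% in these data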;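 note: 0% = plate median of compound wells and 100% = 10 µM Aha-Tn7 peptide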
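Test system: human clot-derived fibrin DD(E) complex / Quantity: 2 µM final DD(E) protein / Incubation: 10 min plus 3 h, room temperature / Measured by: fluorescence polarization / Benchmarks: high control of 10 µM Aha-Tn7 peptide / Replicates: singlicate testing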
PLCg1 inh = PLC-gamma1 enzyme inhibitors, primary screen, biochemical, fluorescence, purified enzyme; 1-phosphatidylinositol 4,5-bisphosphate phosphodiesterase gamma-1 (Homo sapiens), P19174; fluorogenic substrate; inhibition, % at 12.2 µM; 0.84% of 370,000 active; AID 720700, 2013; in the data active = inhibition above about 9.5%
ADAM10 confirm = human ADAM10 inhibitors, confirmation, biochemical, QFRET, triplicate; shares compounds with ADAM10 inh; ADAM10 QFRET peptide cleavage, EDANS fluorescence; inhibition, % at 6.95 µM; 1% of 2,100 active; AID 743208, 2013;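 active = inhibition above about 20% chosen separately for each screening run, limit read from the data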;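 note: 0% = DMSO wells and 100% = marimastat wells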
ADAM17 counter = ADAM17 inhibitors, counter-screen for ADAM10 exosite inhibitor project, biochemical, QFRET, high throughput | AID 743214, 2013 | 0.5% of 2,100 active | shares compounds with ADAM10 inh | ADAM17 QFRET peptide cleavage, EDANS fluorescence | inhibition, % at 6.95 µM;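 active = mean triplicate inhibition above the solvent-only control wells' mean plus 3 SD, cut at about 12% in these data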;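 note: 0% = DMSO wells and 100% = marimastat wells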
ADAM10 ctr = ADAM10 inhibitors, counter-screen for ADAM17 exosite inhibitor project, biochemical, FRET, human ADAM10 | AID 743256, 2014 | recombinant ADAM10, EDANS/DABCYL FRET peptide cleavage, 3 h | inhibition, % at 6.95 µM | 47% of 2,900 active | shares compounds with ADAM17 inh;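 active = mean inhibition over the triplicate runs exceeds the activity threshold set in the earlier primary screen, cut at about 20% in these data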;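 note: 0% = DMSO wells and 100% = marimastat wells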
ADAM17 confirm = ADAM17 inhibitors, hit retest, confirmation, biochemical, QFRET peptide cleavage; shares compounds with ADAM17 inh; recombinant ADAM17, EDANS/DABCYL QFRET peptide cleavage; inhibition, % at 6.95 µM; 65% of 2,900 active; AID 743257, 2014;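 active = mean inhibition across replicates above the hit cutoff set in the primary screen, cut at about 8.5% in these data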;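 note: 0% = DMSO wells and 100% = marimastat wells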
* marks the source's active call; other numbers are inactive results; nt = no result given; ! = not active in a repeat. Most compounds without a hit are left out; they make up all but 2.3% or so of the library.

SMILES | PLC-beta3 inh | ADAM10 inh | DDE Tn6 FP inh | ADAM17 inh | Tn7 DDE FP | PLCg1 inh | ADAM10 confirm | ADAM17 counter | ADAM10 ctr | ADAM17 confirm
O=C(NC1CCCCN(Cc2ccc(Cl)cc2)C1=O)c1cccc([N+](=O)[O-])c1 (centres undefined) | -1.4 | -0.5 | -2.6 | -3.1 | 3.0 | -0.9 | nt | nt | nt | nt
Cc1ccc(COc2cccc3c2CCN(Cc2ccc(F)cc2)C3=O)cc1 | -3.8 | 0.4 | -5.2 | 2.8 | 6.9 | -0.8 | nt | nt | nt | nt
Cc1ccc(N(CC(=O)Nc2ccc3c(c2)OCCO3)S(=O)(=O)c2c(C)n[nH]c2C)cc1 | 1.3 | 20.1* | -4.4 | 6.3 | 1.7 | 7.9 | 0.2 | 0.2 | nt | nt
C=C(C)COc1ccc(-c2n[nH]c(C)c2-c2ccc(OC)cc2)c(O)c1 | -1.0 | 31.0* | -7.4 | 13.5* | -1.2 | 1.9 | 13.0 | 4.1 | 34.1* | 17.0*
CCC1(c2ccccc2)NC(=O)N(CC(=O)Nc2ccc(S(=O)(=O)N3CC(C)CC(C)C3)cc2)C1=O (centres undefined) | -1.0 | 21.1* | -4.6 | 10.3* | 3.1 | -1.6 | 8.0 | 2.0 | 48.5* | 23.7*
COc1ccc(C(C(=O)NC2CCCCC2)N(C(=O)c2sc(C)nc2C)c2ccccc2)cc1 (centres undefined) | 1.4 | 2.1 | -4.0 | -0.4 | 5.1 | 0.9 | nt | nt | nt | nt
CC(=O)Nc1cccc(-c2ccnc3c2CC(C)(C(=O)Nc2cccc(C(F)(F)F)c2)O3)c1 (centres undefined) | 4.2 | 21.4* | -5.6 | 8.7* | 2.3 | 2.9 | 7.6 | 1.7 | 17.8 | 10.3*
O=C(NO)c1ccc(OC(F)F)cc1 | 7.2 | 25.2* | 2.0 | 15.1* | 0.1 | 4.1 | 11.4 | 1.8 | 15.2 | 19.0*
O=C(OC12CCCN(C1)/C(=C/c1ccncc1)C2)c1cccc(F)c1 (centres undefined) | -9.0 | 0.4 | 2.7 | 0.2 | 3.3 | -10.1 | nt | nt | nt | nt
O=C1CCC[C@H]2C[C@H](NCc3ccccc3F)CC[C@]23CCCN13 | 1.3 | -6.2 | -2.9 | -5.7 | 0.4 | 0.1 | nt | nt | nt | nt
C[C@H](O)[C@@H]1CN2CCc3ccc(N4CCOCC4)cc3[C@@H]2C[C@@H]1N(C)C(=S)NCCc1ccccc1 | -8.3 | -5.1 | -2.3 | -2.1 | -6.7 | -7.1 | nt | nt | nt | nt
COc1ccc(S(=O)(=O)Nc2ccc3c(c2)C(=O)N([C@H](C)CO)C[C@H](C)[C@@H](CN(C)S(=O)(=O)c2cccs2)O3)cc1 | 3.3 | 3.3 | 2.8 | 1.1 | 1.6 | 1.0 | nt | nt | nt | nt
O=C(c1ccc(COc2ccc(Cl)cc2)o1)N1N=C(C(F)F)CC1(O)C(F)F (centres undefined) | -48.0 | 34.5* | -7.5 | 13.2* | -0.1 | -32.5 | 2.3 | 1.4 | 12.6 | 7.6
O=S(=O)(N/N=C/c1cn(Cc2ccccc2)c2ccccc12)c1ccccc1 | 1.0 | 24.2* | -1.1 | 9.6* | 3.6 | 3.7 | 10.7 | 3.5 | 35.5* | 18.7*
COC(=O)c1ccc(Cl)c(NC(=O)CN2CCN(C)CC2)c1 | 3.3 | -1.1 | -8.2 | -4.0 | -2.9 | -0.2 | nt | nt | nt | nt
C=CCNC(=S)N(C)[C@H]1C[C@H]2c3[nH]c4c(-c5ccccc5)cccc4c3CCN2C(=O)[C@H]1[C@H](C)O | -36.1 | -108.3 | 11.2 | -29.4 | -2.1 | -31.1 | nt | nt | nt | nt
O=C(CCC(=O)N1CCN(C2c3ccccc3-c3ccccc32)CC1)Nc1nnc(C(F)(F)F)s1 | 3.0 | 2.3 | 3.2 | 0.2 | 6.1 | 2.8 | nt | nt | nt | nt
Cc1cccc2cc(C3CC(c4ccco4)=NN3S(C)(=O)=O)c(Cl)nc12 (centres undefined) | -5.8 | 9.3 | 1.4 | 1.0 | 1.2 | -0.3 | nt | nt | nt | nt
COc1ccc(NC(=O)Nc2ccc3c(c2)C(=O)N([C@H](C)CO)C[C@H](C)[C@@H](CN(C)C(=O)Nc2ccc(C(F)(F)F)cc2)O3)cc1 | 6.0 | 32.0* | -4.2 | 15.5* | -2.4 | 5.8 | 4.8 | 0.1 | 20.6* | 11.6*
Cc1ccc(NC(=O)CN(C)C(=O)c2cccnc2Nc2cccc(C(F)(F)F)c2)cc1 | -6.6 | 36.5* | -7.0 | 13.4* | -10.4 | 2.8 | 10.0 | 2.3 | 51.7* | 28.5*
N#C[C@@H]1N[C@H](CO)[C@@H]1c1ccccc1 | -1.1 | -5.6 | 3.8 | -1.1 | 0.4 | 1.2 | nt | nt | nt | nt
Cc1onc(-c2c(Cl)cccc2Cl)c1C(=O)N[C@@H]1C(=O)N2[C@@H]1SC(C)(C)[C@@H]2C(=O)O | 6.8 | 20.5*! | -8.8 | 9.6*! | -1.3 | 7.3 | 0.3 | -0.1 | 1.4 | 3.4
O=C(C1CCCCC1)N1C[C@H](n2cc(-c3ccc(F)cc3)nn2)[C@@H](O)C[C@@H]1c1ccc(Cl)cc1 | 2.8 | 8.9 | -5.9 | 3.5 | -4.3 | 4.7 | nt | nt | nt | nt
S=C(Nc1ccc(Nc2ccccc2)cc1)NC1CCCCCC1 | 7.0 | 29.8* | -3.2 | 10.2* | 2.6 | 1.9 | 16.7 | 4.4 | 27.6* | 16.7*
Cc1cc(NC(=O)CS(=O)(=O)c2cn(Cc3cccc(Cl)c3)c3ccccc23)no1 | -0.6 | 20.1* | -0.2 | 10.7* | -0.1 | -0.2 | 0.2 | 0.5 | 11.0 | 7.2
COc1ccc(C)cc1NC(=O)CNC(c1ccccc1)c1ccccc1 | 1.3 | 14.0 | -1.5 | 1.7 | -6.3 | 1.0 | nt | nt | nt | nt
CC(COc1ccc(F)cc1)CN1CCC(C(O)(c2ccccc2)c2ccccc2)CC1 (centres undefined) | 2.4 | 0.8 | -2.8 | -2.5 | 1.8 | 4.1 | nt | nt | nt | nt
